A short description of data set [1]: folding enthalpy; higher = less favourable; fluorescence melt of hairpins on a sequencing array, two-state fit. The note with it: sodium 0.088 M. In outline: (§1)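 On a sequenced MiSeq flow cell, library hairpins with annealed Cy3 and quencher oligos were imaged for Cy3 fluorescence in 2.5 °C steps up to 60 °C, in 50 mM Na-HEPES pH 8.0, 25 mM NaCl. Normalisation used pre-quench Cy3 and control constructs. Bootstrapped two-state fits gave melting temperature and folding enthalpy, combined by inverse variance across four replicates and with fitted temperatures raised by 9.35 °C to match UV melts.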

Data set [2] can be described thus: melting temperature; fluorescence melt of hairpins on a sequencing array, two-state fit, raised by 9.35 °C to match UV melts. To be noted: sodium 0.088 M. An outline of the steps: as §1

In the array DNA melting data of Ke et al. (doi:10.1101/2024.01.08.574731) one finds folding enthalpy and Tm data, which are given here for 38 sequences.

On to GATCTAGACTTAGATC ((((((....)))))), for which the folding enthalpy in data set [1] is -39.3 kcal/mol. In addition, the Tm in data set [2] stood at 47 °C.

With GATCTAGAGGTAGATC ((((((....)))))), the folding enthalpy in data set [1] was -24.4 kcal/mol. Also, the Tm in data set [2] came to 35.1 °C.

Turning to GATCTAGATGTAGATC ((((((....)))))), in data set [1], the folding enthalpy is -27.9 kcal/mol. In data set [2], the Tm is 39.8 °C.

With GATCTAGATTAGATC ((((((...)))))), in data set [1], the folding enthalpy was -26.3 kcal/mol. Also, the Tm in data set [2] amounted to 36.2 °C.

For GATCTAGCAATAGATC ((((((....)))))), the folding enthalpy in data set [1] was -39.6 kcal/mol. The Tm in data set [2] amounted to 47.6 °C.

For GATCTAGCATTAGATC ((((((....)))))), the folding enthalpy in data set [1] is -43.5 kcal/mol. In addition, in data set [2], the Tm amounted to 47.6 °C.

With GATCTAGCCCTAGATC ((((((....)))))), the folding enthalpy in data set [1] is -37 kcal/mol. In addition, the Tm in data set [2] is 45.6 °C.

As for GATCTAGCGTAGATC ((((((...)))))), the folding enthalpy in data set [1] is -29.1 kcal/mol. The Tm in data set [2] came to 37.7 °C.

For GATCTAGCGTTAGATC ((((((....)))))), the folding enthalpy in data set [1] is -31.1 kcal/mol. The Tm in data set [2] is 39.7 °C.

Turning to GATCTAGCTCTAGATC ((((((....)))))), the folding enthalpy in data set [1] was -33.1 kcal/mol. For the same sequence, the Tm in data set [2] came to 45.2 °C.

Consider GATCTAGGAAACTAGACC (.(((((....))))).), for which, in data set [1], the folding enthalpy is -14.8 kcal/mol. The Tm in data set [2] amounted to 29.3 °C.

Turning to GATCTAGGAAACTAGGTC ((.((((....)))).)), the folding enthalpy in data set [1] is -34.3 kcal/mol. In addition, the Tm in data set [2] was 38.6 °C.

Turning to GATCTAGGAGTAGATC ((((((....)))))), the folding enthalpy in data set [1] is -30.2 kcal/mol. Moreover, the Tm in data set [2] amounted to 40.4 °C.

As to GATCTAGGCATAGATC ((((((....)))))), the folding enthalpy in data set [1] was -36.9 kcal/mol. The Tm in data set [2] was 48.8 °C.

GATCTAGGCTTAGATC ((((((....)))))): the folding enthalpy in data set [1] was -38.4 kcal/mol. Moreover, the Tm in data set [2] amounted to 46.6 °C.

GATCTAGTACTAGATC ((((((....)))))): in data set [1], the folding enthalpy is -51.4 kcal/mol. The Tm in data set [2] is 48.7 °C.

With GATCTAGTATTAGATC ((((((....)))))), the folding enthalpy in data set [1] was -37.5 kcal/mol. The Tm in data set [2] turned out to be 47.1 °C.

As to GATCTAGTTATAGATC ((((((....)))))), in data set [1], the folding enthalpy is -33.8 kcal/mol. The Tm in data set [2] turned out to be 48.9 °C.

As for GATCTAGTTTTAGATC ((((((....)))))), in data set [1], the folding enthalpy was -32.3 kcal/mol. In data set [2], the Tm amounted to 42.3 °C.

For the sequence GATCTATAATAGATC ((((((...)))))), the folding enthalpy in data set [1] is -21.8 kcal/mol. For the same sequence, the Tm in data set [2] came out at 38.3 °C.

With GATCTATCATAGATC ((((((...)))))), the folding enthalpy in data set [1] is -28 kcal/mol. In data set [2], the Tm turned out to be 40.1 °C.

With GATCTATCGATAGATC ((((((....)))))), the folding enthalpy in data set [1] is -44.3 kcal/mol. Besides, in data set [2], the Tm is 48 °C.

GATCTATCGTAGATC ((((((...)))))): the folding enthalpy in data set [1] was -12.9 kcal/mol. Also, in data set [2], the Tm was 38.4 °C.

As for GATCTATCGTTAGATC ((((((....)))))), the folding enthalpy in data set [1] is -19.4 kcal/mol. Further, the Tm in data set [2] stood at 37.8 °C.

In the case of GATCTATCTATAGATC ((((((....)))))), the folding enthalpy in data set [1] is -38 kcal/mol. Besides, in data set [2], the Tm was determined as 47.4 °C.

GATCTATGATTAGATC ((((((....)))))): the folding enthalpy in data set [1] was -31.9 kcal/mol. In addition, the Tm in data set [2] was 39.8 °C.

Regarding GATCTATGCATAGATC ((((((....)))))), the folding enthalpy in data set [1] is -43.4 kcal/mol. Further, in data set [2], the Tm is 49.9 °C.

For GATCTATGCTTAGATC ((((((....)))))), the folding enthalpy in data set [1] was -35.8 kcal/mol. Moreover, the Tm in data set [2] was 44.5 °C.

With GATCTATGTCTAGATC ((((((....)))))), the folding enthalpy in data set [1] was -26.6 kcal/mol. The Tm in data set [2] is 38.5 °C.

As to GATCTATGTTAGATC ((((((...)))))), the folding enthalpy in data set [1] is -27.7 kcal/mol. The Tm in data set [2] turned out to be 41.3 °C.

In the case of GATCTATTCGTAGATC ((((((....)))))), the folding enthalpy in data set [1] is -33.5 kcal/mol. Moreover, the Tm in data set [2] is 44.8 °C.

In the case of GATCTATTTATAGATC ((((((....)))))), the folding enthalpy in data set [1] was -48.6 kcal/mol. Also, the Tm in data set [2] amounted to 51.8 °C.

For GATCTATTTCTAGATC ((((((....)))))), in data set [1], the folding enthalpy was -30.2 kcal/mol. Further, the Tm in data set [2] is 38.9 °C.

For the sequence GATCTATTTTTAGATC ((((((....)))))), the folding enthalpy in data set [1] was -42.5 kcal/mol. Moreover, the Tm in data set [2] was 44.3 °C.

For the sequence GATCTCAAAAGAGATC ((((((....)))))), the folding enthalpy in data set [1] was -29.8 kcal/mol. For the same sequence, the Tm in data set [2] came to 48.5 °C.

In the case of GATCTCAAACGAGATC ((((((....)))))), in data set [1], the folding enthalpy was -41.4 kcal/mol. In data set [2], the Tm came out at 50.2 °C.

For GATCTCAACGAGATC ((((((...)))))), the folding enthalpy in data set [1] was -35.5 kcal/mol. In addition, the Tm in data set [2] worked out at 55.8 °C.

Take GATCTCAAGGGAGATC ((((((....)))))): the folding enthalpy in data set [1] was -28.6 kcal/mol. Besides, the Tm in data set [2] was 50.8 °C.
